Assay outcomes as filed in PubChem BioAssay.
A selection: hits, their analogues and other compounds. The true share with any hit is near 2.2%.
FGF22 binding = binders of recombinant human FGF22 by thermal shift. Q9HCT0. SYPRO orange fluorescence; percent of sucrose octasulfate shift, DMSO zero. activity (Tm shift, normalised), % at 9.99 µM. 1.5% of 340,000 active. AID 651658;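 active means mean Tm shift, scaled 0 neutral to 100 positive control, at about 1.3% or above, every replicate too, limit read from the data; inconclusive means no clear call, values can overlap the other calls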
Target sequence (Q9HCT0 whole entry, looked up): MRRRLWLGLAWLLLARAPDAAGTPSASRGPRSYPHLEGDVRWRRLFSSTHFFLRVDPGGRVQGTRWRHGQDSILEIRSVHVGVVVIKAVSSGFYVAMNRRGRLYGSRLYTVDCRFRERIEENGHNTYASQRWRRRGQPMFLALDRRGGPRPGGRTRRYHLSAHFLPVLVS
Jurkat NFkB inh = lowers PMA/ionomycin-induced NF-kB signal in Jurkat cells; PMA/ionomycin-induced NF-kB luciferase reporter, luminescence; inhibition, % at 4 µM; 0.53% of 330,000 active; in the data active means inhibition above about 50%
NR2E3 ag-1 = human photoreceptor-specific nuclear receptor agonism; Q9Y5X4; CHO-S Gal4-NCOR/VP16-NR2E3 two-hybrid, luciferase; 0.35% of 360,000 active; inhibition of corepressor binding, % at 3.98 µM;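 active means inhibition above the mean of all tested compounds plus 3 SD, cut at about 70% in these data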;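 further: 0% = DMSO with NR2E3 transfected cells and 100% = cells lacking NR2E3 construct; higher means lower luciferase signal from less NR2E3 corepressor binding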
Target sequence (Q9Y5X4 whole entry, looked up, the tested form may be a part): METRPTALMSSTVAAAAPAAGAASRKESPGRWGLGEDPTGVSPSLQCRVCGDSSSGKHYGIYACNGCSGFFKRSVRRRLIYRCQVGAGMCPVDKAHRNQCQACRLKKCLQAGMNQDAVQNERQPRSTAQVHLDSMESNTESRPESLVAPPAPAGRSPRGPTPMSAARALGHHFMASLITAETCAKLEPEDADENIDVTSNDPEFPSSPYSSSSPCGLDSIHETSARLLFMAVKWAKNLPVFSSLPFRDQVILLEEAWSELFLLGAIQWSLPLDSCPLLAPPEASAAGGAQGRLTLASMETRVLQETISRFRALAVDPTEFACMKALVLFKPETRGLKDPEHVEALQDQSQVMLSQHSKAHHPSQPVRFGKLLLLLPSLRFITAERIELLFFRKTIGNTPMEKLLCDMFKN
NR2E3 ag-2 = activates human photoreceptor nuclear receptor NR2E3 | inhibition of corepressor binding, % at 4.78 µM | Q9Y5X4 | GST-NR2E3/biotin-RetCOR TR-FRET, 1536-well | 0.12% of 320,000 active | AID 2300;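 active means percent inhibition above the cutoff of mean plus 3 SD of all tested compounds, set per screening campaign, cut at about 20% in these data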;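 further: 0% = DMSO wells and 100% = biotin wells as full block of FRET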
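Material: NR2E3–RetCOR corepressor complex | Quantity: 1.35 nM GST-tagged NR2E3 final | Schedule: 5 h at 4 °C | Replication: Singlicate compound wells | Reagent: RetCOR corepressor, biotinylated, 7 nM | Controls: Biotin wells as high control, 0.6% DMSO wells as low control | Signal: TR-FRET, Eu(K)-anti-GST donor, streptavidin-D2 acceptor, ex 340, em 617/671 nm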
697 NFkB inh = inhibitors of the PMA/ionomycin-induced NF-kB reporter in 697 B cells | 697 B-cell NF-kB luciferase reporter, 16 h | inhibition, % at 4 µM | 0.33% of 330,000 active; in the data active means inhibition above about 35%
miR122 inh = blocks miR-122 activity in Huh7 sensor cells; Huh7 miR-122 Renilla luciferase sensor, 48 h; neutral wells = 0, positive control = 100; activation (reporter increase), % at 12.5 µM; 0.3% of 340,000 active; AID 602342;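 active means mean replicate activation score at least 90 and every replicate individually at or above 90; inconclusive means only one of the two criteria met; inactive means neither criterion met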;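 further: higher luciferase means less miR-122 activity so hits act as miR-122 inhibitors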
Jurkat NFkB conf = inhibitors of the PMA/ionomycin-induced NF-kB reporter in Jurkat cells, retest; AID 435020; shares compounds with Jurkat NFkB inh; inhibition, % at 4 µM; Jurkat NF-kB luciferase, 16 h; 27% of 2,700 active;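 active means inhibition reaching about 45% at 4 µM in either replicate, limit read from the data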;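 further: plate controls were PMA/ionomycin stimulated DMSO wells for no effect and unstimulated DMSO wells for full effect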
* hit, by the source's call; ? = inconclusive; nt = no result shown; [ ] = another dose, or the depositor's remark.

SMILES	FGF22 binding	Jurkat NFkB inh	NR2E3 ag-1	NR2E3 ag-2	697 NFkB inh	miR122 inh	Jurkat NFkB conf
NC(=O)c1c(NC(=O)c2cc3ccccc3o2)sc2c1CCC2	nt	-163	-200	-16	-173	14	-43
O=C(c1cc(-c2ccncc2)nc2ccccc12)N1CCN(c2ccccn2)CC1	nt	57*	-12	5	-30	2	8
C[C@]12CC[C@@H]3c4cc(O)c(O)cc4CC[C@H]3[C@@H]1CC[C@@H]2O	0	52*	-29	-2	-41	-8	40
O=C(NC(=S)Nc1ccc(O)cc1)c1ccccc1Cl	42	-57	-65	1	-57	-4	nt
CCOC(=O)C1CCCN(C(=O)c2cc3c(-c4cccc(OC)c4)nn(C)c3s2)C1 (stereo not given)	nt	55*	-22	-2	-15	10	11
Cc1cccn2cc(-c3ccc(Cl)cc3)nc12	0	-194	-139	5	-241	nt	-111
Cc1ccc(C(=O)n2c3ccccc3c3ccccc32)cc1	nt	54*	-50	3	-42	9	15
CCNC(=O)C[C@H]1CC[C@@H]2[C@H](COc3ccc(NS(C)(=O)=O)cc3C(=O)N2C)O1	0	nt	nt	nt	nt	17[16.7 µM]	nt
COc1ccccc1-c1nnc2sc(-c3ccc(N(C)C)cc3)nn12	0	78*	32	2	-204	?	47
COc1ccc(-n2nc(C(=O)NCC(=O)Nc3cc(OC)c(OC)c(OC)c3)c3ccccc3c2=O)cc1OC	0	57*	20	-1	31	-7	-8
CCC(=O)N1[C@H](CNC(=O)CN2CCOCC2)[C@@H](c2ccccc2)[C@@H]1CO	nt	nt	nt	nt	nt	14[16.7 µM]	nt
Cc1ccc(C(=O)CSc2nnc3ccccn23)c(C)c1	0	-158	-133	4	-131	nt	-83
C/C(=N\Nc1cccc2cccnc12)c1ccc[nH]1	0	-216	-112	-4	-147	8	-2
COc1cc(OC)cc(C(=O)Nc2ccc(N3CCN(C(=O)c4cccs4)CC3)cc2)c1	0	64*	-60	0	-63	-4	20
COc1ccc(CN(C)C[C@@H]2Oc3ccc(NC(=O)CCC(F)(F)F)cc3CC(=O)N([C@@H](C)CO)C[C@H]2C)cc1	0	nt	nt	nt	nt	1[16.7 µM]	nt
CSc1cc(-c2ccccc2)n(Cc2ccccc2Cl)c(=O)c1C#N	nt	64*	8	3	-28	-3	9
Cc1c(C(C)(C)C)sc(=NC(=O)c2ccccc2O)n1C	1	-193	-109	0	-226	9	-113
CC1CCN(c2c(NCc3ccc(C(=O)N4CCc5ccccc54)cc3)c(=O)c2=O)CC1	0	58*	-5	2	-7	7	45
NNC(=O)COc1ccccc1F	1	96*	-46	-2	-1	nt	2
Cc1ccc(CNc2ccc3c(c2)ncn3C(C)(C)C)cc1	0	-161	-112	0	-160	-1	-22
Nc1nc(CCl)nc(N(c2ccccc2)c2ccccc2)n1	nt	76*	-4	3	34	-26	19
CC(Oc1ccc(Cl)cc1Cl)C(=O)Nc1ccncc1 (stereo not given)	nt	51*	24	1	-9	-2	36
Cc1ccc(O)c(NC(=O)C2CC(c3c(F)cccc3Cl)=NO2)c1 (stereo not given)	nt	51*	-5	0	-15	3	14
Cc1noc(C)c1NC(=O)N(C)C[C@H]1OCCCC[C@H](C)Oc2ccc(NC(=O)c3ccccc3)cc2C(=O)N([C@@H](C)CO)C[C@@H]1C	nt	nt	nt	nt	nt	4[16.7 µM]	nt
CC(C)c1ccc(/C=N/Nc2ccc(C(=O)O)cc2)cc1	44*	55*	-1	3	-233	nt	46
SMILES	FGF22 binding	Jurkat NFkB inh	NR2E3 ag-1	NR2E3 ag-2	697 NFkB inh	miR122 inh	Jurkat NFkB conf
CCC(=O)N(C)C[C@@H]1Oc2cc(Br)ccc2S(=O)(=O)N([C@@H](C)CO)C[C@H]1C	0	nt	nt	nt	nt	0[16.7 µM]	nt
O=C(Nc1nc(-c2nc3ccccc3s2)cs1)C1CC1	0	-171	-79	4	-187	-13	-111
CC(C)c1c(C(=O)N/N=C/c2cccc3ccccc23)nnn1-c1nonc1N	0	19	-15	-3	-12	5	nt
Cn1ncc2c(O/N=C(\N)c3ccc(C(C)(C)C)cc3)ncnc21	nt	101*	5	-2	-192	-14	-18
Cc1ccc(CNc2ccc3c(c2)nc(C)n3C)cc1	0	-156	-117	-2	-201	-1	-59
C[C@@H]1CN([C@H](C)CO)C(=O)Cc2cc(NC(=O)Nc3cccc4ccccc34)ccc2O[C@H]1CN(C)C(=O)Nc1ccccc1	0	nt	nt	nt	nt	-6[16.7 µM]	nt
O=C(Cc1ccc(N2CCNC2=O)cc1)N1CCCC(Nc2ccc(F)c(F)c2)C1 (stereo not given)	0	63*	-48	-1	-53	15	16
COc1ccc(S(=O)(=O)N(C)C[C@@H]2Oc3ccc(NC(=O)Nc4ccccc4)cc3CC(=O)N([C@@H](C)CO)C[C@@H]2C)cc1	0	nt	nt	nt	nt	-3[16.7 µM]	nt
COCC(=O)N(C)C[C@@H]1[C@@H](c2ccc(-c3ccccc3)cc2)[C@H](CO)N1C(C)=O	0	nt	nt	nt	nt	-17[16.7 µM]	nt
O=C(C1CCCC1)N1CCCCN2[C@H](C1)[C@H](c1ccc(-c3ccncc3)cc1)[C@@H]2CO	0	nt	nt	nt	nt	-23[16.7 µM]	nt
Cc1onc(-c2ccccc2)c1C(=O)Nc1ccccc1N1CCOCC1	nt	-21	-20	-2	-35	4	nt
CCC(C)NS(=O)(=O)c1ccc(NC(=O)c2cccs2)cc1 (stereo not given)	0	3	-25	2	3	nt	nt
O=C(NC(=S)Nc1cccc(Cl)c1N1CCCCC1)c1ccc2c(c1)OCCO2	nt	50*	-1	0	-29	-11	2
CC(C)(C)c1nnc(N/N=C/c2ccccc2O)n(N)c1=O	nt	56*	-36	0	-40	-6	73*
CCS(=O)(=O)Nc1ccc2c(c1)C(=O)N(C)[C@@H]1CC[C@@H](CC(=O)N[C@@H]3CCN(Cc4ccccc4)C3)O[C@H]1CO2	0	nt	nt	nt	nt	nt	nt
CC(=O)Nc1ccc(C(=O)Nc2cccc(S(=O)(=O)N(C)c3ccccc3)c2)cc1	0	2	3	3	-2	-2	nt
C[C@@H]1CN([C@@H](C)CO)C(=O)c2cccc(NS(=O)(=O)c3ccc(F)cc3)c2O[C@@H]1CN(C)CC1CC1	0	nt	nt	nt	nt	-1[16.7 µM]	nt
O=C(C[C@H]1C=C[C@@H](NS(=O)(=O)c2ccccc2)[C@@H](CO)O1)N1CCc2ccccc2C1	0	nt	nt	nt	nt	nt	nt
